# According to ChEMBL document CHEMBL1125266, “Tyrphostins. 2. Heterocyclic and alpha-substituted benzylidenemalononitrile tyrphostins as potent inhibitors of EGF receptor and ErbB2/neu tyrosine kinases” (J Med Chem, 1991):
# Experiments:
# NIH3T3 [1] = test: Inhibition of HER14 (human EGFR overexpressing NIH3T3) cell growth in the absence of EGF.; assay type: functional, Mus musculus
# In short: (§1)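 Serum-starved HER14 cells (NIH3T3 stably overexpressing EGF receptor) were given inhibitor at least 6-8 h before serum stimulation, with no EGF added. Inhibitor-containing medium was replaced every 24 h. Three parallel wells were used per concentration, and the IC50 for inhibition of serum-supported growth was determined.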
# [2] = target: Receptor tyrosine-protein kinase erbB-2 (Homo sapiens, UniProt P04626); test: In vitro inhibition of ERBB2 receptor kinase autophosphorylation.
# Receptor tyrosine-protein kinase erbB-2, sequence (P04626 whole entry): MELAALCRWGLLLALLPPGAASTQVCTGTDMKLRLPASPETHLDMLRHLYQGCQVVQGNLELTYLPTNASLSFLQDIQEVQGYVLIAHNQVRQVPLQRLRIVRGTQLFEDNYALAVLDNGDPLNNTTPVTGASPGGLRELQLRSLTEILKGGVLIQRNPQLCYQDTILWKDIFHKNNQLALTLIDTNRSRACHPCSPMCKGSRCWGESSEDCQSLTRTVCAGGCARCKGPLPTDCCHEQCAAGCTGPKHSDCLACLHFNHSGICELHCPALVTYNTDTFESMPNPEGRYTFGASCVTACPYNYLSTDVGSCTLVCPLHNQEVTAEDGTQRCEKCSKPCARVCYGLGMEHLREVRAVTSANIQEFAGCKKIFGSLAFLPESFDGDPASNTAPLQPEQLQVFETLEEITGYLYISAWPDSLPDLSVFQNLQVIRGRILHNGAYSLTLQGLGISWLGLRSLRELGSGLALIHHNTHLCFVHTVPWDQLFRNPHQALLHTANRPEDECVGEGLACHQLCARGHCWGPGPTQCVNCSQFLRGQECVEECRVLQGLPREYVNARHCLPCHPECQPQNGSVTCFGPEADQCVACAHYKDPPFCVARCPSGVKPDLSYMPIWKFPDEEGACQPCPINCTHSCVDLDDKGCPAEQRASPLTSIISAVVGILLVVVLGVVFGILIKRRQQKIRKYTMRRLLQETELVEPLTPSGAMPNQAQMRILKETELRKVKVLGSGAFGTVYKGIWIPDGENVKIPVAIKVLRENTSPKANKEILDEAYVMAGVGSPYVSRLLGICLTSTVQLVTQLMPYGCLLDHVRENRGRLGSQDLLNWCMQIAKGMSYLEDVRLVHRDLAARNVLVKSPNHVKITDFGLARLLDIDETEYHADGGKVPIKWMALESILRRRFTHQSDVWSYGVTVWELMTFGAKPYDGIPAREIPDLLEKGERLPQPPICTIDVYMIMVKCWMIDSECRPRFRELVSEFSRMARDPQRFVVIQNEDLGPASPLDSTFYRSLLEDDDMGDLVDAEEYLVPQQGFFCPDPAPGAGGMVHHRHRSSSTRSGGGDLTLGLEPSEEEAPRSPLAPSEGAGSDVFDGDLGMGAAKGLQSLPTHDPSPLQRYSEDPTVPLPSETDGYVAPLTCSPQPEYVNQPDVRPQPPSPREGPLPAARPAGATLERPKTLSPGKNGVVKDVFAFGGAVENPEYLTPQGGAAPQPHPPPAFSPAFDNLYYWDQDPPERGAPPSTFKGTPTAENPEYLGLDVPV
# [3] = target: T1, Epidermal growth factor receptor (Homo sapiens, UniProt P00533); test: In vitro inhibition of HER1 autophosphorylation.
# T1 sequence (P00533 whole entry): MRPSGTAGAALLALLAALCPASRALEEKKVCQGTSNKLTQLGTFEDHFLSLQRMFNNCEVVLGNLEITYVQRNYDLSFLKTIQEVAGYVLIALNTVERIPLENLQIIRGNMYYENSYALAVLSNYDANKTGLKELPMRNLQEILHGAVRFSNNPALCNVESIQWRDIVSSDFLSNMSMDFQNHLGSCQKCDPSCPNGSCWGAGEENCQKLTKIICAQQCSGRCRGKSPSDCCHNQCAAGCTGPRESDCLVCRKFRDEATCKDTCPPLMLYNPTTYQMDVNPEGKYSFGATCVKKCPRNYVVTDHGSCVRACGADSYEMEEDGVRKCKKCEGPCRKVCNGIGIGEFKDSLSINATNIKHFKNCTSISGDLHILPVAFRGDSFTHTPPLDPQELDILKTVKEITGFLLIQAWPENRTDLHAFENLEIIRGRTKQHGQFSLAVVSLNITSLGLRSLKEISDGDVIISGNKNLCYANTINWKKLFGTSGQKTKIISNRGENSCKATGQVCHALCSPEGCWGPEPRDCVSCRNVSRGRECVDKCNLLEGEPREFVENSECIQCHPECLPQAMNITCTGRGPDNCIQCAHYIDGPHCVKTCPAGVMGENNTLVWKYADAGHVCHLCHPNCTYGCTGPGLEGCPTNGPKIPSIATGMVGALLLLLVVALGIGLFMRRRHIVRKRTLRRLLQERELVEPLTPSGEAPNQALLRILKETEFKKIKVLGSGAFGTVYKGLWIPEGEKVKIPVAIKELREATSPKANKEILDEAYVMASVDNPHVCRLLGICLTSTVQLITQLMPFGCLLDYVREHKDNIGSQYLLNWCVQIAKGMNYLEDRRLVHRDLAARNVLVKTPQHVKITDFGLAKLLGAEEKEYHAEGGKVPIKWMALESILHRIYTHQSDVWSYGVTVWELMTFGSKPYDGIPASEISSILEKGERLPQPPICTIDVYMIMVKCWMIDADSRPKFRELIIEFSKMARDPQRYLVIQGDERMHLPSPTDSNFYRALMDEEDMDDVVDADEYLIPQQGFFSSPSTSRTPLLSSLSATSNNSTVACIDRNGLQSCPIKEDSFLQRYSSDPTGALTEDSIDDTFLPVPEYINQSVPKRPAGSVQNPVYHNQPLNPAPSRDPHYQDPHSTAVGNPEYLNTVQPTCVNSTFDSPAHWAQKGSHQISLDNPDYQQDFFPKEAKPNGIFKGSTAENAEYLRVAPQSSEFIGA
# [4] = target: T1, Epidermal growth factor receptor; test: Inhibition of polyGAT phosphorylation
# NIH3T3 [5] = test: (§2) Inhibition of HER14 serum dependent cell proliferation without EGF; assay type: functional, Mus musculus; in short: as §1
# [6] = target: T1, Epidermal growth factor receptor; test: Inhibition of epidermal growth factor receptor autophosphorylation
# NIH3T3 [7] = test: as §2; details: Mus musculus
# NIH3T3 [8] = test: as §2; assay type: functional, cell-based; details: Mus musculus; in short: as §1
Compound,IC50 [2] [µM],IC50 [3] [µM],IC50 [4] [µM],also measured
Cc1ccc(C(=O)/C(C#N)=C/c2ccc(O)c(O)c2)cc1,10,15,0.88,IC50 (NIH3T3 [1]): 100 µM
N#CC(C#N)=C1CCc2cc(O)c(O)cc21,,,0.5,Inhibition (NIH3T3 [5]): >150%
N#C/C(=C\c1ccc(O)c(O)c1)C(=O)c1ccc([N+](=O)[O-])cc1,3,11,2.3,IC50 (NIH3T3 [1]): <<20 uM
N#CC(C#N)=C1CCCc2c(O)cccc21,,,1200,
N#CC(C#N)=C1C(=O)Nc2ccc([N+](=O)[O-])cc21,,,40,
N#C/C(=C\c1ccc(O)c(O)c1)C(=O)c1ccccc1Cl,12,6.6,1.54,
CC(NC(=O)/C(C#N)=C/c1ccc(O)c(O)c1)c1ccccc1 (stereo in doubt; 44),37,2.5,0.4,IC50 (NIH3T3 [1]): 10 µM
N#CC(C#N)=Cc1ccc(S(=O)(=O)O)o1,,,> 250,
CC(=O)Nc1ccc(C=C(C#N)C#N)cc1,,,> 325,
N#C/C(=C\c1ccc(O)c(O)c1)C(=O)c1ccc(F)cc1,13.6,,0.56,IC50 (NIH3T3 [5]): 80 µM; IC50 [6]: 5.1 µM
C[S+]([O-])c1ccc(C=C(C#N)C#N)cc1 (centres undefined),,,1800,
N#C/C(=C\c1ccc(O)c(O)c1)C(=O)NCc1ccccc1,13.5,,,IC50 (NIH3T3 [1]): 25 µM
N#C/C(=C\c1ccc(O)c(O)c1)C(N)=O,6.4,4.5,,IC50 (NIH3T3 [1]): 60 µM
N#C/C(=C\c1ccc(O)c(O)c1)C(=O)c1ccc(O)c(O)c1,18,5,0.37,IC50 (NIH3T3 [5]): > 50 µM
CC(NC(=O)/C(C#N)=C/c1ccc(O)c(O)c1)c1ccccc1 (stereo in doubt; 50),,,0.86,
Cc1cc(C)c(C(=O)/C(C#N)=C/c2ccc(O)c(O)c2)c(C)c1,50,24,10.7,
N#C/C(=C\c1ccc(O)c(O)c1)C(=O)Nc1ccccc1,42,,,IC50 (NIH3T3 [1]): > 50 µM
N#CC(C#N)=Cc1ccco1,,,> 1250,
COc1ccc(C=C(C#N)C#N)cc1F,,,800,
N#C/C(=C\c1ccc(O)c(O)c1)C(=O)Nc1ccccc1Cl,57,2.1,1.1,IC50 (NIH3T3 [1]): 12 µM
N#CC(C#N)=Cc1ccc2[nH]ccc2c1,,,,IC50 (NIH3T3 [7]): 12 µM
N#CC(C#N)=Cc1ccc2c(c1)CCN2Cc1ccccc1,,,> 2500,

Compound,IC50 [2] [µM],IC50 [3] [µM],IC50 [4] [µM],also measured
COc1ccc(CCNC(=O)/C(C#N)=C/c2ccc(O)c(O)c2)cc1OC,,,1.7,
CCOC(=O)C(Cc1ccccc1)NC(=O)/C(C#N)=C/c1ccc(O)c(O)c1 (centres undefined),> 333,49,1.53,
N#C/C(=C\c1ccc(O)c(O)c1)C(=O)NCCCc1ccccc1,35,0.7,0.7,IC50 (NIH3T3 [1]): 25 µM
N#C/C(=C\c1ccc(O)c(O)c1)C(=O)NCCCCc1ccccc1,> 500,5,1.1,IC50 (NIH3T3 [1]): 10 µM
N#C/C(=C\c1ccc(O)c(O)c1)C(=O)c1cccs1,35,31,3.1,
N#CC(C#N)=C(N)/C(C#N)=C/c1ccc2[nH]ccc2c1,,,820,IC50 (NIH3T3 [5]): >>100 uM; IC50 (NIH3T3 [8]): 7 µM
CN1C(=O)C(=C(C#N)C#N)c2cc(O)ccc21,,,26,
COc1cc2c(cc1O)NC(=O)C2=C(C#N)C#N,,,60,
N#CC(C#N)=C1C(=O)Nc2cc(O)c(O)cc21,,,2.5,
N#CC(C#N)=C1CCc2c1ccc(O)c2O,,,7,
N#CC(C#N)=C1C(=O)Nc2ccc(O)cc21,,,12.5,
COc1ccc(NC(=O)/C(C#N)=C/c2ccc(O)c(O)c2)c(OC)c1,> 166,,,
N#C/C(=C\c1ccc(O)c(O)c1)C(=O)N1CCCCC1,,,> 1000,
Cc1cccc(C)c1NC(=O)/C(C#N)=C/c1ccc(O)c(O)c1,34,10.3,5.1,IC50 (NIH3T3 [1]): > 20 µM
N#C/C(=C\c1ccc(O)c(O)c1)C(=O)NCCc1ccccc1,23,< 0.625,0.93,
N#C/C(=C\c1ccc(O)c(O)c1)C(=O)NC1CCCCC1,17,5.9,1.6,IC50 (NIH3T3 [1]): 50 µM
N#C/C(=C\c1ccc(O)c(O)c1)C(=O)N1CCN(c2ccccc2)CC1,49,55,4.3,
N#C/C(=C\c1ccc(O)c(O)c1)C(=O)c1ccccc1,18,14,1.3,IC50 (NIH3T3 [1]): 120 µM
CSc1ccc(C=C(C#N)C#N)cc1,,,> 625,
N#C/C(=C\c1ccc(O)c(O)c1)C(=O)N1CCc2ccccc21,4.9,12,2.1,IC50 (NIH3T3 [1]): 100 µM
N#CC(C#N)=Cc1ccc(C#N)cc1,,,1400,
N#CC(C#N)=Cc1cccnc1,,,225,
